{
  "source": "ChEMBL document CHEMBL1123002",
  "about": "“Resolution of 5,6-dihydroxy-2-(N,N-di-n-propylamino)tetralin in relation to the structural and stereochemical requirements for centrally acting dopamine agonists” (J Med Chem, 1985)",
  "key": {"Rattus norvegicus [1]": {"test_system": "Rattus norvegicus", "test": "In vivo dopaminergic activity was assessed by measuring the decrease of DA […] levels in rat brain at dose 0.25 umol/kg", "assay_type": "functional", "design": "scale not given: the % may be the effect or the level left", "in_short": "(§1)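 Female Wistar-derived rats (160–220 g) given drug ip in saline with 0.1% sodium bisulfite. Killed by decapitation 40 min later. Striata dissected, frozen on dry ice, stored at -80 °C, then homogenized in 0.1 M perchloric acid and centrifuged. DA, HVA and DOPAC in the supernatant measured by Sephadex G10 cleanup and reverse-phase HPLC with amperometric detection, compared against controls.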"}, "Rattus norvegicus [2]": {"test_system": "Rattus norvegicus", "test": "In vivo dopaminergic activity was assessed by measuring the decrease of DA metabolite (HVA) levels in rat brain at dose 0.5 umol/kg", "assay_type": "functional", "design": "scale not given: the % may be the effect or the level left", "in_short": "as §1"}, "Rattus norvegicus [3]": {"test_system": "Rattus norvegicus", "test": "In vivo dopaminergic activity was assessed by scoring stereotyped behavior in rats at dose 0.5 umol/kg", "assay_type": "functional", "in_short": "(§2)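 Rats dosed ip with drug in saline containing 0.1% sodium bisulfite. Stereotyped behaviour scored over 30 min after injection by a published rating method.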"}, "Rattus norvegicus [4]": {"test_system": "Rattus norvegicus", "test": "In vivo dopaminergic activity was assessed by measuring the decrease of DA metabolite (DOPAC) levels in rat brain at dose 0.25 umol/kg", "assay_type": "functional", "design": "scale not given: the % may be the effect or the level left", "in_short": "as §1"}, "Rattus norvegicus [5]": {"test_system": "Rattus norvegicus", "test": "In vivo dopaminergic activity was assessed by scoring stereotyped behavior in rats at dose 0.25 umol/kg", "assay_type": "functional", "in_short": "as §2"}, "Rattus norvegicus [6]": {"test_system": "Rattus norvegicus", "test": "In vivo dopaminergic activity was assessed by measuring the decrease of DA metabolite (HVA) levels in rat brain at dose 0.25 umol/kg", "assay_type": "functional", "design": "scale not given: the % may be the effect or the level left", "in_short": "as §1"}, "Rattus norvegicus [7]": {"test_system": "Rattus norvegicus", "test": "In vivo dopaminergic activity was assessed by measuring the decrease of DA metabolite (DOPAC) levels in rat brain at dose 0.5 umol/kg", "assay_type": "functional", "design": "scale not given: the % may be the effect or the level left", "in_short": "as §1"}, "Rattus norvegicus [8]": {"test_system": "Rattus norvegicus", "test": "In vivo dopaminergic activity was assessed by measuring the decrease of DA […] levels in rat brain at dose 0.5 umol/kg", "assay_type": "functional", "design": "scale not given: the % may be the effect or the level left", "in_short": "as §1"}, "Dopamine receptor [9]": {"target": "Dopamine receptor", "test": "Inhibitory activity against [3H]NPA binding (0.45) to dopamine receptor in striata of female wistar rats", "assay_type": "protein assay", "in_short": "(§3)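 Rat striatal membranes prepared in 15 mM Tris-HCl with 1 mM EDTA and 0.01% ascorbate, pH 7.5, washed by repeated 35000g spins. Incubated in triplicate for 30 min at 25 °C with 0.46 nM [³H]NPA and competitor over 10⁻¹¹–10⁻⁵ M. Nonspecific binding defined with 10⁻⁶ M (+)-butaclamol. Bound label collected on GF/B filters and counted by scintillation. IC50 from log-probit analysis of at least three determinations.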"}, "Dopamine receptor [10]": {"target": "Dopamine receptor", "test": "Inhibitory activity against [3H]NPA binding (0.45) to dopamine receptors in striata of female wistar rats", "assay_type": "protein assay", "in_short": "as §3"}, "Rattus norvegicus [11]": {"test_system": "Rattus norvegicus", "test": "In vivo dopaminergic activity was assessed by measuring the decrease of DA […] levels in rat brain at dose 5 umol/kg", "assay_type": "functional", "design": "scale not given: the % may be the effect or the level left", "in_short": "as §1"}, "Rattus norvegicus [12]": {"test_system": "Rattus norvegicus", "test": "In vivo dopaminergic activity was assessed by measuring the decrease of DA metabolite (DOPAC) levels in rat brain at dose 10 umol/kg", "assay_type": "functional", "design": "scale not given: the % may be the effect or the level left", "in_short": "as §1"}, "Rattus norvegicus [13]": {"test_system": "Rattus norvegicus", "test": "In vivo dopaminergic activity was assessed by scoring stereotyped behavior in rats at dose 10 umol/kg", "assay_type": "functional", "in_short": "as §2"}, "Rattus norvegicus [14]": {"test_system": "Rattus norvegicus", "test": "In vivo dopaminergic activity was assessed by measuring the decrease of DA metabolite (DOPAC) levels in rat brain at dose 5 umol/kg", "assay_type": "functional", "design": "scale not given: the % may be the effect or the level left", "in_short": "as §1"}, "Rattus norvegicus [15]": {"test_system": "Rattus norvegicus", "test": "In vivo dopaminergic activity was assessed by scoring stereotyped behavior in rats at dose 5 umol/kg", "assay_type": "functional", "in_short": "as §2"}, "Rattus norvegicus [16]": {"test_system": "Rattus norvegicus", "test": "In vivo dopaminergic activity was assessed by measuring the decrease of DA metabolite (HVA) levels in rat brain at dose 5 umol/kg", "assay_type": "functional", "design": "scale not given: the % may be the effect or the level left", "in_short": "as §1"}, "Rattus norvegicus [17]": {"test_system": "Rattus norvegicus", "test": "In vivo dopaminergic activity was assessed by measuring the decrease of DA metabolite (HVA) levels in rat brain at dose 10 umol/kg", "assay_type": "functional", "design": "scale not given: the % may be the effect or the level left", "in_short": "as §1"}, "Rattus norvegicus [18]": {"test_system": "Rattus norvegicus", "test": "In vivo dopaminergic activity was assessed by measuring the decrease of DA […] levels in rat brain at dose 10 umol/kg", "assay_type": "functional", "design": "scale not given: the % may be the effect or the level left", "in_short": "as §1"}},
  "data": [
    {"molecule": "CCCN(CCC)C1CCc2c(ccc(O)c2O)C1", "note": "(single isomer, unassigned; (-))", "values": [
      {"measurement": "Control", "setting": "Rattus norvegicus [1]", "value": 98.4, "unit": "%"},
      {"measurement": "Control", "setting": "Rattus norvegicus [2]", "value": "<42.6", "unit": "%"},
      {"measurement": "Stereotypy score", "setting": "Rattus norvegicus [3]", "value": 4},
      {"measurement": "Control", "setting": "Rattus norvegicus [4]", "value": "<53.7", "unit": "%"},
      {"measurement": "Stereotypy score", "setting": "Rattus norvegicus [5]", "value": 4},
      {"measurement": "Control", "setting": "Rattus norvegicus [6]", "value": "<42.5", "unit": "%"},
      {"measurement": "Control", "setting": "Rattus norvegicus [7]", "value": "<58", "unit": "%"},
      {"measurement": "Control", "setting": "Rattus norvegicus [8]", "value": 114.2, "unit": "%"},
      {"measurement": "IC50", "setting": "Dopamine receptor [9]", "value": 2.5, "unit": "nM"}
    ]},
    {"molecule": "CCCN(CCC)C1CCc2c(ccc(O)c2O)C1", "note": "(racemic)", "values": [
      {"measurement": "Control", "setting": "Rattus norvegicus [1]", "value": 103, "unit": "%"},
      {"measurement": "Control", "setting": "Rattus norvegicus [2]", "value": 47.6, "unit": "%"},
      {"measurement": "Control", "setting": "Rattus norvegicus [4]", "value": 61, "unit": "%"},
      {"measurement": "Control", "setting": "Rattus norvegicus [6]", "value": 36.2, "unit": "%"},
      {"measurement": "IC50", "setting": "Dopamine receptor [10]", "value": 4, "unit": "nM"},
      {"measurement": "Control", "setting": "Rattus norvegicus [7]", "value": 58.5, "unit": "%"},
      {"measurement": "Control", "setting": "Rattus norvegicus [8]", "value": 114.9, "unit": "%"}
    ]},
    {"molecule": "CCCN(CCC)C1CCc2c(ccc(O)c2O)C1", "note": "(single isomer, unassigned; (+))", "values": [
      {"measurement": "Control", "setting": "Rattus norvegicus [11]", "value": 115, "unit": "%"},
      {"measurement": "Control", "setting": "Rattus norvegicus [12]", "value": "<60.1", "unit": "%"},
      {"measurement": "Control", "setting": "Rattus norvegicus [2]", "value": 86.5, "unit": "%"},
      {"measurement": "Stereotypy score", "setting": "Rattus norvegicus [3]", "value": 0},
      {"measurement": "Stereotypy score", "setting": "Rattus norvegicus [13]", "value": 3},
      {"measurement": "Control", "setting": "Rattus norvegicus [14]", "value": 68.9, "unit": "%"},
      {"measurement": "Control", "setting": "Rattus norvegicus [7]", "value": 93.3, "unit": "%"},
      {"measurement": "Control", "setting": "Rattus norvegicus [8]", "value": 109.4, "unit": "%"},
      {"measurement": "Stereotypy score", "setting": "Rattus norvegicus [15]", "value": 3},
      {"measurement": "Control", "setting": "Rattus norvegicus [16]", "value": "<48.6", "unit": "%"},
      {"measurement": "Control", "setting": "Rattus norvegicus [17]", "value": "<41.2", "unit": "%"},
      {"measurement": "Control", "setting": "Rattus norvegicus [18]", "value": "<125.8", "unit": "%"},
      {"measurement": "IC50", "setting": "Dopamine receptor [9]", "value": 400, "unit": "nM"}
    ]}
  ]
}
